The values below come from paper PMC10664564 (Chemical Science, 2023).

One data set concerns the target T1, SQS (Homo sapiens, UniProt P37268).
T1 sequence (P37268 1-417): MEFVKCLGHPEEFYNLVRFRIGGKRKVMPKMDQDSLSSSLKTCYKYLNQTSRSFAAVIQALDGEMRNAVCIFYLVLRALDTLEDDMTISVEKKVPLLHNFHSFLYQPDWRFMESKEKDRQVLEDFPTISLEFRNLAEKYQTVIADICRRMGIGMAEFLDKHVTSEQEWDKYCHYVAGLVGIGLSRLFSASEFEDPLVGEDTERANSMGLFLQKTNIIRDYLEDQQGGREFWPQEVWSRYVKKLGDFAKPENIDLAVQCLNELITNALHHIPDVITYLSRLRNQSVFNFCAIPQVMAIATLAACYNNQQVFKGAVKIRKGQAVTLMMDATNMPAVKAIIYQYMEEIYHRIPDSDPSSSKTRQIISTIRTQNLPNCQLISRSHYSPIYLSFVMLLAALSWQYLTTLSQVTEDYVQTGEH
Nature of the data set: Western blot of SQS protein levels in HeLa cells. The note with it: 18 h, 10 μM. The class given is cell-based. In a few lines:
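HeLa cells were exposed to test compound, usually for 18 h, and SQS was detected by western blot (n = 2–4). DC50 and Dmax came from an 18 h dose–response (n = 4, mean ± SEM). A time course used 10 μM. Inhibitor arms were pre-incubated 2 h with MG132 (20 μM), chloroquine (20 μM) or MLN4924 (5 μM). A turnover arm used cycloheximide at 100 μg mL−1.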
Background: A western blot detects proteins with antibodies after separation by electrophoresis.

The conditions of data set [1]: phase II and III clinical trials, development stopped; cited from earlier work.
In a further data set the target is T2, Recombinant SQS (31-370) (Homo sapiens, UniProt P37268).
T2 sequence (P37268 31-370): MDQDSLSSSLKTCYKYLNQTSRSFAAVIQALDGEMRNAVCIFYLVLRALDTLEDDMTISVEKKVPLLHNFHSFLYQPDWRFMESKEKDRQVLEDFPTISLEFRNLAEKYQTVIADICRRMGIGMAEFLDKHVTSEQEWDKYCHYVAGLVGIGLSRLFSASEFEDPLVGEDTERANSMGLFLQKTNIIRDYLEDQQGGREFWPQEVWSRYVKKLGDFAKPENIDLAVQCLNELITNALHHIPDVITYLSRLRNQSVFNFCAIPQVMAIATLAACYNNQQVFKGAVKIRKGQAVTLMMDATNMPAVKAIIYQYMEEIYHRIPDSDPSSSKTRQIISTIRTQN
Briefly: In vitro SQS activity assay. The class given is biochemical. The note with it: compound at 1 μM, positive control.

The subject of the next data set is HeLa cells. Briefly: Cell viability assay ± MBCD. The note with it: 72 h. The format is cell-based, human. In a few lines:
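HeLa cells grown 72 h in FBS-containing medium with methyl β-cyclodextrin at 3 mM (a concentration set as non-toxic for HeLa), treated with a range of test compound concentrations; viability read; n = 3, mean ± SD of one biological replicate shown.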

Each structure is given as a SMILES string.

As for `CCNCCN(CC)c1nc(Nc2ccc3ncoc3c2)nc(N[C@@H](C)C2CCCCC2)n1` [LS-102], the “SQS levels, tool compound alone” value on SQS was “marked accumulation of SQS”.

Take `COc1cccc([C@H]2O[C@H](CC(=O)N3CCC(CC(=O)O)CC3)C(=O)N(CC(C)(C)COC(C)=O)c3ccc(Cl)cc32)c1OC` [TAK-475, lapaquistat acetate]: the clinical safety finding result in data set [1] is reported as “hepatotoxicity accompanied by elevated bilirubin levels”. In the case of `C=C(CC[C@]12O[C@H](C(=O)O)[C@@](O)(C(=O)O)[C@](C(=O)O)(O1)[C@H](OC(=O)/C=C/[C@@H](C)C[C@@H](C)CC)[C@H]2O)[C@@H](OC(C)=O)[C@H](C)Cc1ccccc1` [ZAA, zaragozic acid A], the “inhibition of SQS activity” value at Recombinant SQS (31-370) is reported as “completety inhibited the reaction”. For the same compound, in the data set with HeLa cells (MBCD 3 mM, 5 and 10 μM), the “cell viability under cholesterol depletion” value is “completely abolish cell viability”. Moreover, the cell viability result with HeLa cells (standard conditions (DMEM 10% FBS)) is on record as “neither ZAA nor KY02111 adversely affected cell viability”.
